Where “and” joins values, the source holds several entries; their conditions need not be identical. Identical values can stand only once.
Assays:
IDO1 = IDO1 (Homo sapiens, UniProt P14902); experiment: Cellular IDO1 inhibition; type: cell-based; details: A375 cell line, IFN-γ, 48 h
Summary of the method: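 A375 cells (0.5×10^5/well) were grown overnight, then given test compound (serial dilutions 0.01–30 µM, or single 10 µM) with human IFN-γ (500 U/mL final) and 0.1% DMSO for 48 h. Medium was deproteinized with 20% CCl₃COOH. L-Kyn was quantified by C18 HPLC at 330 nm against a calibration curve; % inhibition was taken versus basal levels. IC50s came from concentration-response curves, ≥3 experiments in triplicate.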

TDO (P1.TDO) = TDO (P1.TDO) (Homo sapiens, UniProt P48775); experiment: IDO1 and TDO selectivity assay, P1.TDO cells; type: cell-based; details: 10 μM, 16 h
Summary of the method: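 Mouse mastocytoma P815-derived P1.HTR cells, stably electroporated with a human TDO plasmid and selected in puromycin, grown in IMDM with 1 mM glutamine and penicillin/streptomycin, used at ≤10th passage. Cells incubated 16 h with 10 μM test compound; DMSO vehicle as control. Supernatant L-Kyn measured by HPLC-UV (C18 column) against a calibration curve, detection limit 0.05 μM. Triplicate.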

[1] = In vitro metabolic stability in rat liver S9 fraction; type: in vitro ADME; details: rat liver S9 with NADPH, 5 μM substrate, 37 °C
Summary of the method: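 Pooled male Sprague Dawley rat liver S9 (1.5 mg/mL final protein) was used in 50 mM Tris pH 7.4 with 3.3 mM MgCl₂, 1.3 mM β-NADP, 3.3 mM glucose 6-phosphate, 0.4 U/mL G6PDH and 1% acetonitrile. Test compound was 5 µM, shaken 60 min at 37 °C. Controls lacked S9 or cofactors. Reactions were stopped with ice-cold acetonitrile and centrifuged; residual substrate was measured.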

[2] = biological target: recombinant form of human IDO1 (rhIDO1) (Homo sapiens, UniProt P14902); experiment: rhIDO1 enzymatic assay; type: biochemical; details: read-out: rhIDO1 inhibition
Summary of the method: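 Recombinant human IDO1 inhibitor-screening kit: 10 µM test compound in complete reaction buffer, 45 min at 37 °C. Stopped with 30% (w/v) CCl₃COOH, heated 50 °C for 15 min and centrifuged. Supernatant was mixed 1:1 with 2% p-dimethylaminobenzaldehyde in acetic acid, and kynurenine pigment read at 490 nm. The kit's positive inhibition control was included. Mean ± SEM, three experiments in triplicate.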

holo-IDO1 = holo-IDO1 (Homo sapiens, UniProt P14902); experiment: Heme detection; type: binding; details: 1 μM holo-IDO1, 120 min, 37 °C; VS9 different concentrations, epacadostat 20 μM
Summary of the method: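 1 µM holo-IDO1 in 100 mM potassium phosphate (pH 7.2) with 1 mM CHAPS was incubated with varying test-compound concentrations, or 20 µM reference inhibitor, for 120 min at 37 °C. Samples were diluted 100-fold, and free heme was measured with a hemin detection kit at 570 nm. Values are relative to untreated, mean of n=3 ± SD.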

MTT cell viability assay = type: cell-based, human; details: human, A375 cells, Cell viability [%] @ 10 μM±SD
Summary of the method: (§1)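 A375 cells were kept in high-glucose DMEM with 10% heat-inactivated FBS, 2 mM L-glutamine and pen/strep. Cells were seeded at 0.5×10^5/well and exposed to 10 µM test compound for 48 h at 37 °C, 5% CO₂, then given MTT. Viability = 100(x−y)/(z−y), where x, y and z are absorbance of treated, resting and untreated cells. Mean ± SD, ≥3 experiments in triplicate.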

A375 cells = experiment: MTT cell viability assay; type: cell-based, human; details: 48 h
Summary of the method: as §1

Sequence of IDO1 (P14902 whole entry): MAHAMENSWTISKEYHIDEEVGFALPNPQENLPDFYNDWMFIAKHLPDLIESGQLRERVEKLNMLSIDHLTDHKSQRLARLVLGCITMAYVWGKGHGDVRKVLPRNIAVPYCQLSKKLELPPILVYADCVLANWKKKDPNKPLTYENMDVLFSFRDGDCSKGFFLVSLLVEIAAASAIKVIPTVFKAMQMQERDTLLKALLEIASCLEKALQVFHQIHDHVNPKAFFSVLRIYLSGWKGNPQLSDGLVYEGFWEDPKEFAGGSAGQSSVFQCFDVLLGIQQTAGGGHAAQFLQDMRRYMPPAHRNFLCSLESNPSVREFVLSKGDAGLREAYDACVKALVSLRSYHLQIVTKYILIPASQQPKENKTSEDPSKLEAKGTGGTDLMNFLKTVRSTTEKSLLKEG
Sequence of holo-IDO1 (P14902 whole entry): as above
Sequence of TDO (P1.TDO) (P48775 whole entry): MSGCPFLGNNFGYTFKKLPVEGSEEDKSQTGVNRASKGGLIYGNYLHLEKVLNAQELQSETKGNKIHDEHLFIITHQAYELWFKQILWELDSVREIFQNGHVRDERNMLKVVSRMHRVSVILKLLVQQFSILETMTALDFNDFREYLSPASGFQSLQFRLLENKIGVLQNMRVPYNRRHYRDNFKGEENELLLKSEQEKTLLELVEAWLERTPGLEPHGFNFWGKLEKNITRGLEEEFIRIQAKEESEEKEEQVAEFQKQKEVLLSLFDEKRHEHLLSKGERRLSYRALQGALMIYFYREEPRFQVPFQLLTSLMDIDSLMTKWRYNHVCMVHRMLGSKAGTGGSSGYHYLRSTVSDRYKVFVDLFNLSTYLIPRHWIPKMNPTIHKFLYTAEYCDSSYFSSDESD
Sequence of recombinant form of human IDO1 (rhIDO1) (P14902 whole entry): as the sequence (P14902 whole entry) above

| IDO cellular assay inhibition [%] @ 10 μM±SD (IDO1; 10 μM, L-Kyn by HPLC) | IC50 (IDO1; IC50±SD [μM]) | Residual peak area after RLS9 incubation (60 min) [1] | inhibition at 10 µM [2] | levels of free heme after incubation with IDO1 (holo-IDO1) | SMILES | Kyn levels in P1.TDO cells (TDO (P1.TDO)) | viability at 48 h, 10 μM (MTT cell viability assay) | Cell viability [%] @ 10 μM±SD (A375 cells) |
| --- | --- | --- | --- | --- | --- | --- | --- | --- |
| 42±9% | 2.6 µM and 2.8 µM | higher than 99% | 54.6 ± 3.1% | did not increase the levels of free heme | O=C(NCc1nnc2ccc(C(F)(F)F)cn12)c1cccc2cn[nH]c12 [Compound 2, N‐((6‐(Trifluoromethyl)‐[1,2,4]triazolo[4,3‐a]pyridin‐3‐yl)methyl)‐1H‐indazole‐7‐carboxamide] | not able to induce a reduction of Kyn levels in P1.TDO | 91 ± 9.9% | 87±18.3% |
|  |  |  |  | did not increase the levels of free heme | NS(=O)(=O)NCCNc1nonc1C(=NO)Nc1ccc(F)c(Br)c1 [epacadostat, reference compound] |  |  |  |

Source: article PMC9291769 (Chemmedchem, 2021)
